Assay outcomes deposited in PubChem BioAssay by several laboratories.
Compounds with a hit are over-represented: about 2.6% of the library has one in this group of screens.
PolyA inh: polyadenylation inhibitors in yeast reporter cells, primary screen, luminescence, S. cerevisiae | S. cerevisiae SKY197-pL101 polyadenylation reporter, beta-gal luminescence; efflux-impaired pdr1/pdr3 knockout yeast; score 100 = 6 SD above DMSO | AID 1875, 2009 | 300,000 compounds, 0.02% hits | activity score, % at 12 µM;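 active = lowest replicate activity score at least 50, where 100 means six control SD above control mean; inconclusive = lowest score under 50 but half or more replicates reach 50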;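 note: yeast exposed to compound for 9 h at 30 °C; higher score means more reporter readthrough which indicates perturbed polyadenylation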
T cruzi inh: inhibitors of intracellular T. cruzi growth, primary screen, luminescence, NIH3T3 host cells | T. cruzi beta-gal in NIH3T3, 90 h | inhibition, % (no concentration beside the values) | 300,000 compounds, 1.4% hits;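 active = mean inhibition across valid replicates above about 55%, limit read from the data; inconclusive = mean below that limit but half or more replicates reach it; inactive = mean below it, under half of replicates reach it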;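 note: signal also drops with host cell toxicity which is not excluded here; higher percent means less beta-gal luminescence so fewer parasites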
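Assay system: NIH/3T3 fibroblasts plus reporter T. cruzi. Amount: NIH/3T3 cells, 5,000 per well. Buffer or medium: DMEM, 2% fetal bovine serum. Doses: compound pinned at 50 nL/well, DMSO. Schedule: ≥90 h infection period, 3 h prior cell attachment. Signal: luminescent β-galactosidase signal after 60 min lysis. Read-out: parasite load inhibition, %.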
CHT inh: inhibitors of human choline transporter CHT; High affinity choline transporter 1 (Homo sapiens), Q9GZV3; AID 488975, 2010; CHT-expressing cells, membrane potential dye, choline response; stronger effect = lower value; 310,000 compounds, 0.86% hits; B-score at 10 µM;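 active = B-score over 3 SD under the library average, and starting fluorescence ratio not unusually high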;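 note: choline stimulus applied at its EC90 after an EC20 pre-addition; B-score computed on integrated fluorescence ratio after choline addition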
Target sequence (Q9GZV3 whole entry, looked up): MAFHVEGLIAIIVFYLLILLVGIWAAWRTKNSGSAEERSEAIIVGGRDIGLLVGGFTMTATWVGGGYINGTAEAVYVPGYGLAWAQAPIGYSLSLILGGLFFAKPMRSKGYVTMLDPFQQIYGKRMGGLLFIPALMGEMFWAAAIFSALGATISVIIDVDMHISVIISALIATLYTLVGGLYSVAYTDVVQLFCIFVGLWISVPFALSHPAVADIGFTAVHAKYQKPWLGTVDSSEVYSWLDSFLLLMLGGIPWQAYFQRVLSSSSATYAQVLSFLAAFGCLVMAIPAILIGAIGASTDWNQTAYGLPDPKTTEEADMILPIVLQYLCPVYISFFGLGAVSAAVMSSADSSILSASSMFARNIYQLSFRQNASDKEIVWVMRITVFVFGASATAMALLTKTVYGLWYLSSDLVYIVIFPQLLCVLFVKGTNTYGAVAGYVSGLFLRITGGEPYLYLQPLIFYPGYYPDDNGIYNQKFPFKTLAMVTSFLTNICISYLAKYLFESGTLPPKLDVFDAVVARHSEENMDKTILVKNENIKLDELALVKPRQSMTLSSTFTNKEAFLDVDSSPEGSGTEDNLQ
CHT PAM: CHT positive allosteric modulators, primary screen, cell-based, membrane potential dye, choline EC20 | High affinity choline transporter 1 (Homo sapiens), Q9GZV3 | CHT-expressing cells; stronger effect = higher value; LV-AA mutant CHT in HEK293 cells | B-score at 10 µM | 310,000 compounds, 0.49% hits | AID 488977, 2010;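 active = initial fluorescence not abnormally high and integrated response B-score, plate-corrected, over 3 SD above library mean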
CHT activ conf: CHT activators, confirmation, cell-based, membrane potential dye, duplicate; shares compounds with CHT PAM; CHT-expressing cells, membrane potential dye fluorescence (FDSS); % of choline EC20–EC90 response window; HEK293 expressing CHT LV-AA mutant; choline added at its EC20; activation, % at 10 µM; 2,500 compounds, 91% hits; AID 504833, 2011;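 active = primary screen active, with duplicate mean activation above negative control mean plus 3 SD, cut at about 11% in these data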
HEK293 MP dye: membrane potential response in parental HEK293 cells, counter-screen for CHT activator project, cell-based, membrane potential dye; 2,500 compounds, 62% hits; membrane potential dye fluorescence (FDSS); measured after EC20 choline addition; shares compounds with CHT PAM; ratio readout change at 10 µM, hits read low; AID 623908, 2012;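 active = duplicate-averaged ratio beyond 3 SD from buffer wells, up or down, though filed actives are nearly all decreases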
Of the large screens only hits and unclear results are named; the others gave an inactive call (follow-up assays come after a bar, where shown).

Cc1ccc(C)c(-c2[nH]ncc2CN2CCCC(CO)(Cc3ccccc3C)C2)c1 (stereo not given)	CHT PAM 6.45 | CHT activ conf 16.6 | HEK293 MP dye inactive
Cc1nnc(Sc2cc(C(=O)NCCCN(C)Cc3ccccc3)c3ccccc3n2)s1	T cruzi inh 63.8, CHT PAM 6.48 | CHT activ conf 24.2 | HEK293 MP dye -28.7
COC(=O)c1c(NC(NC(=O)c2ccccc2)(C(F)(F)F)C(F)(F)F)sc2c1CCN(C)C2	CHT PAM 7.2 | CHT activ conf 69 | HEK293 MP dye -59
COCc1cc(CNC(=O)C2CCC(=O)N(Cc3ccccc3OC)C2)[nH]n1 (stereo not given)	none
C=CCN1C(=O)c2ccc(C(=O)N3CCN(S(=O)(=O)c4cccc(Cl)c4)CC3)cc2C1=O	none
CCN1CCCC1CNC(=O)CSc1cc(=O)n(C)c2cc(Cl)ccc12 (stereo not given)	none | CHT activ conf 49.9 | HEK293 MP dye -34.3
COC(=O)c1ccccc1NC(=O)c1ccc2c(c1)OCCCO2	none
c1ccc2[nH]c(NCCCN3CCOCC3)nc2c1	CHT PAM 6.35 | CHT activ conf 38.4 | HEK293 MP dye -33.2
Cc1cc(=O)n2c3ccccc3n(CC(O)CN3CCCC3)c2c1C#N (stereo not given)	CHT PAM 6.9 | CHT activ conf 52 | HEK293 MP dye -46
Cc1ccnc(SCCn2c(N3CCOCC3)nc3c2c(=O)[nH]c(=O)n3C)n1	CHT PAM 10 (no result: PolyA inh, T cruzi inh) | CHT activ conf 65 | HEK293 MP dye -58
Fc1ccc(Cn2nnnc2C(c2cccs2)N2CCN(C3CCCCC3)CC2)cc1 (stereo not given)	none | CHT activ conf 40.1 | HEK293 MP dye -24.6
O=c1c2ccccc2n(CC(O)CN2CCCCC2)c2ccccc12 (stereo not given)	CHT PAM 6.3 | CHT activ conf 44 | HEK293 MP dye -39
O=C(NCCSc1c[nH]c2ccccc12)c1ccc2c(c1)OCO2	none
Cc1cc(Nc2cccc([N+](=O)[O-])c2)c2cccc(C)c2n1	none | CHT activ conf 42 | HEK293 MP dye -52
COc1ccc(NC(=O)c2ccc(C)cc2)c[n+]1[O-]	none
Cc1ccc([N+](=O)[O-])c2cccnc12	none
Cc1cc(Br)ccc1NC(=O)C1CCN(S(=O)(=O)c2cnc[nH]2)CC1	none
CCC(C)(C)NC(=O)C(c1ccccc1)N(Cc1cccs1)C(=O)Cn1nnc2ccccc21 (stereo not given)	none | CHT activ conf 19 | HEK293 MP dye inactive
O=C(Cn1cnc2cc([N+](=O)[O-])ccc2c1=O)NCCc1ccc(F)cc1	none
O=C(OCCNc1nc(-c2ccccc2)nc2ccccc12)c1cccnc1	none
COc1cc(OC)c2c(-c3ccccc3)cc(=O)oc2c1C(CC(=O)N1CCCC1)c1ccc2c(c1)OCO2 (stereo not given)	none
CCC[C@H]1COCCS(=O)(=O)N1Cc1ccccc1F	none | CHT activ conf inactive | HEK293 MP dye inactive
CCc1ccc(NC(=O)CC2C(=O)N(c3ccc(C)cc3)C(=O)N2CCc2ccncc2)cc1 (stereo not given)	none
COc1ccc(C(=O)Nc2cc(C)nn2-c2ccc(C)cc2)cc1	none
CCN(CC)CCN(C(=O)c1ccc(S(=O)(=O)N(C)C2CCCCC2)cc1)c1nc2c(C)cccc2s1	none
CSc1ccccc1C(=O)N(C)C(c1ccccc1)c1ccccc1	none | CHT activ conf 45 | HEK293 MP dye inactive
N[C@@H](Cc1ccccc1)C(=O)N1CCC(C(=O)N[C@@H](Cc2c[nH]c3ccccc23)C(=O)O)CC1	none
Cc1cc(C)cc(-n2c(C)c3c(C)nnc(C)c3c2C)c1	none | CHT activ conf 43 | HEK293 MP dye -28
CCC(C)n1c(=O)c2sccc2n2c(CCCC(=O)N3CCC(C(N)=O)CC3)nnc12 (stereo not given)	none
Cc1cccc(C(=O)OCC(=O)c2c(N)n(CC(C)C)c(=O)n(C)c2=O)c1O	none
CCOC(=O)N1CCC(NC(=O)c2ccc3c(c2)N=C(C)c2c(C)ccc(C)c2S3)CC1	none
CCC(C)n1c(=N)c(C#N)cc2c(=O)n3cccc(C)c3nc21 (stereo not given)	CHT PAM 7 | CHT activ conf 41 | HEK293 MP dye -53
O=S(=O)(c1ccc(F)cc1)c1nc(-c2ccccc2)oc1N1CCOCC1	none
Cc1ccc(CNC(N)=S)cc1	none
CS(=O)(=O)Nc1ccc(C(=O)NCCSc2ccc(Cl)cc2)cc1	none
CCOc1ccc(N(CC(=O)Nc2cc(OC)cc(OC)c2)S(=O)(=O)c2c(C)[nH]c(=O)[nH]c2=O)cc1	none
COc1ccc(NC(=O)c2ccccc2NC(=O)c2ccccc2C(=O)O)c(OC)c1	none
CC(C)C[C@@H](COc1ccccc1)N1CCN(Cc2ccccc2)CCC1=O	CHT PAM 6.3 | CHT activ conf 16 | HEK293 MP dye inactive
Cc1ccc(C(=O)c2c3ccc([N+](=O)[O-])cc3[n+]([O-])n2CCCN)cc1	CHT PAM 6.5 | CHT activ conf 34 | HEK293 MP dye -40
O=C(NCCc1ccccn1)c1ccc(OC2CCN(CCc3ccccc3)CC2)cc1	none
O=C(Nc1ccc(-c2csc(Nc3ccccc3)n2)cc1)c1cccc(C(F)(F)F)c1	none
COc1ccc2c(c1)c1ncn(CCN3CCNCC3)c(=O)c1n2C	none | CHT activ conf 16 | HEK293 MP dye -20
Cn1c(=O)n(C)c2cc([N+](=O)[O-])c(N3CCN(CCO)CC3)cc21	CHT PAM 9.3 | CHT activ conf 53 | HEK293 MP dye -70
CC(=O)c1c(C)n(CCc2ccc(Cl)cc2)c2ccc(O)cc12	none
CCOC(=O)C1=C(N)Oc2cc(O)ccc2C1c1ccc(F)cc1F (stereo not given)	none
Cc1cc(C)nc(/N=C(\N)Nc2cccc([N+](=O)[O-])c2)n1	none | CHT activ conf 28 | HEK293 MP dye -46
CC[n+]1c(/C=C/Nc2ccccc2)sc2ccccc21	none | CHT activ conf 46.1 | HEK293 MP dye -50.8
CCc1ccc(NC(=O)CSc2nc3nc(C)cc(C)n3n2)cc1	none
O=C(CC1C=Cc2ccccc2N1C(=O)c1ccccc1)c1ccccc1 (stereo not given)	CHT PAM 10 | CHT activ conf 26 | HEK293 MP dye inactive
CCN1CCN(c2ccc(S(=O)(=O)N3CCCCC3)cc2NC(=O)Cc2ccc(OC)cc2)CC1	none | CHT activ conf 39 | HEK293 MP dye -36
Brc1ccc2nc(-c3cccs3)c(NCC3CCCO3)n2c1 (stereo not given)	CHT PAM 6.7 | CHT activ conf inactive | HEK293 MP dye inactive
COC(=O)/C(C#N)=C/c1c(N2CCN(C)CC2)nc2ccccn2c1=O	CHT PAM 7.3 | CHT activ conf 47.9 | HEK293 MP dye -55.6
CCCc1cc(=O)[nH]c(SCC(=O)c2cc(C)n(CCOC)c2C)n1	none
CCN(CC)CCCN(C(=O)c1cccs1)c1nc(-c2ccc(OC)cc2)cs1	CHT PAM 6.3 | CHT activ conf 48 | HEK293 MP dye -47
